Laboratory results as given in ChEMBL document CHEMBL1154956, “Stereospecific synthesis of oximes and oxime ethers of 3-azabicycles: A SAR study towards antimicrobial agents” (2010).
In brackets after ≈: the same amount, converted by molar mass.

Columns and labels:
Assay type in all cases: functional
[1] = test system: Candida parapsilosis; assay: Antifungal activity against Candida parapsilosis by NCCLS broth microdilution method
In short: (§1)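 MIC90 was taken as the lowest concentration that inhibited 90% of pathogen growth after incubation, reported in μg/mL. Broth dilution followed the NCCLS reference standards: M27-A for yeasts and the proposed standard for conidium-forming filamentous fungi. Fluconazole was the reference drug.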

[2] = test system: Aspergillus niger; assay: Antifungal activity against Aspergillus niger by NCCLS broth microdilution method; in short: as §1
[3] = test system: Pseudomonas aeruginosa; assay: Antibacterial activity against Pseudomonas aeruginosa by NCCLS broth microdilution method
[4] = test system: Cryptococcus neoformans; assay: Antifungal activity against Cryptococcus neoformans by NCCLS broth microdilution method; in short: as §1
[5] = test system: Klebsiella pneumoniae; assay: Antibacterial activity against Klebsiella pneumoniae by NCCLS broth microdilution method
[6] = test system: Staphylococcus aureus; assay: Antibacterial activity against Staphylococcus aureus by NCCLS broth microdilution method
[7] = test system: Candida albicans; assay: Antifungal activity against Candida albicans by NCCLS broth microdilution method; in short: as §1
[8] = test system: Bacillus subtilis; assay: Antibacterial activity against Bacillus subtilis by NCCLS broth microdilution method
[9] = Bacillus subtilis, read-out: MIC90
[10] = Lodderomyces parapsilosis, read-out: MIC90
[11] = Aspergillus niger, read-out: MIC90
[12] = Cryptococcus neoformans, read-out: MIC90
[13] = Candida albicans, read-out: MIC90
[14] = Pseudomonas aeruginosa, read-out: MIC90
[15] = Klebsiella pneumoniae, read-out: MIC90
[16] = Staphylococcus aureus, read-out: MIC90

SMILES | MIC90 [1] [µg/mL] | MIC90 [2] [µg/mL] | MIC90 [3] [µg/mL] | MIC90 [4] [µg/mL] | MIC90 [5] [µg/mL] | MIC90 [6] [µg/mL] | MIC90 [7] [µg/mL] | MIC90 [8] [µg/mL] | MIC90 [8, 9] [µg/mL] | MIC90 [1, 10] [µg/mL] | MIC90 [2, 11] [µg/mL] | MIC90 [4, 12] [µg/mL] | MIC90 [7, 13] [µg/mL] | MIC90 [3, 14] [µg/mL] | MIC90 [5, 15] [µg/mL] | MIC90 [6, 16] [µg/mL]
CON=C1C2CC(C)CC1C(c1ccccc1Cl)NC2c1ccccc1Cl (stereo in doubt; 58b) | 4 (≈ 9.92 µM) | 2 (≈ 4.96 µM) | 16 (≈ 39.7 µM) | 2 (≈ 4.96 µM) | 16 (≈ 39.7 µM) | 8 (≈ 19.8 µM) | 4 (≈ 9.92 µM) | 32 (≈ 79.3 µM) |  |  |  |  |  |  |  | 
CC1CC2C(=NO)C(C1)C(c1ccccc1F)NC2c1ccccc1F (stereo in doubt; 49a) | 128 (≈ 359 µM) | 64 (≈ 180 µM) | 32 (≈ 89.8 µM) | 64 (≈ 180 µM) | 16 (≈ 44.9 µM) | 8 (≈ 22.4 µM) | 64 (≈ 180 µM) |  | 16 (≈ 44.9 µM) |  |  |  |  |  |  | 
OC(Cn1cncn1)(Cn1cncn1)c1ccc(F)cc1F [FLUCONAZOLE] |  |  |  |  |  |  |  |  |  | 2 (≈ 6.53 µM) | 4 (≈ 13.1 µM) | 2 (≈ 6.53 µM) | 1 (≈ 3.27 µM) |  |  | 
CON=C1C2CC(C)CC1C(c1cccc(F)c1)NC2c1cccc(F)c1 (stereo in doubt; 56a) |  | 64 (≈ 173 µM) |  |  |  |  | 32 (≈ 86.4 µM) |  | 16 (≈ 43.2 µM) | 32 (≈ 86.4 µM) |  | 64 (≈ 173 µM) |  | 64 (≈ 173 µM) | 64 (≈ 173 µM) | 16 (≈ 43.2 µM)
CO/N=C1\C2CCCC1(C)C(c1ccc(Br)cc1)NC2c1ccc(Br)cc1 (configuration not stated) |  |  |  |  |  |  |  |  | 64 (≈ 130 µM) | 128 (≈ 260 µM) | 32 (≈ 65 µM) | 64 (≈ 130 µM) | 64 (≈ 130 µM) | > 128 | 32 (≈ 65 µM) | 32 (≈ 65 µM)
CO/N=C1\C2CCCC1(C)C(c1ccc(Cl)cc1)NC2c1ccc(Cl)cc1 (configuration not stated) |  |  |  |  |  |  |  |  | 64 (≈ 159 µM) | 16 (≈ 39.7 µM) | 8 (≈ 19.8 µM) | 8 (≈ 19.8 µM) | 16 (≈ 39.7 µM) | 64 (≈ 159 µM) | 16 (≈ 39.7 µM) | 32 (≈ 79.3 µM)
CC12CCCC(/C1=N\O)C(c1ccc(F)cc1)NC2c1ccc(F)cc1 (configuration not stated) |  |  |  |  |  |  |  |  | 64 (≈ 180 µM) | 32 (≈ 89.8 µM) | 64 (≈ 180 µM) | 32 (≈ 89.8 µM) | 16 (≈ 44.9 µM) | 64 (≈ 180 µM) | 32 (≈ 89.8 µM) | 16 (≈ 44.9 µM)
CON=C1C2CC(C)CC1C(c1ccccc1Cl)NC2c1ccccc1Cl (stereo in doubt; 58a) | 16 (≈ 39.7 µM) | 32 (≈ 79.3 µM) | 4 (≈ 9.92 µM) | 16 (≈ 39.7 µM) | 4 (≈ 9.92 µM) |  |  | 8 (≈ 19.8 µM) |  |  |  |  | 8 (≈ 19.8 µM) |  |  | 4 (≈ 9.92 µM)
CC1CC2C(=NO)C(C1)C(c1ccccc1Cl)NC2c1ccccc1Cl (stereo in doubt; 52a) |  | > 128 | 32 (≈ 82.2 µM) |  |  |  | 16 (≈ 41.1 µM) |  | 32 (≈ 82.2 µM) | 32 (≈ 82.2 µM) |  | 32 (≈ 82.2 µM) |  |  | 32 (≈ 82.2 µM) | 16 (≈ 41.1 µM)
CON=C1C2CC(C)CC1C(c1ccc(F)cc1)NC2c1ccc(F)cc1 (configuration not stated) |  |  |  |  |  |  |  |  | 16 (≈ 43.2 µM) | 64 (≈ 173 µM) | 16 (≈ 43.2 µM) | 8 (≈ 21.6 µM) | 16 (≈ 43.2 µM) | 16 (≈ 43.2 µM) | 8 (≈ 21.6 µM) | 4 (≈ 10.8 µM)
Cc1ccc(C2NC(c3ccc(C)cc3)C3(C)CCCC2/C3=N\O)cc1 (configuration not stated) |  |  |  |  |  |  |  |  | 128 (≈ 367 µM) | > 128 | 64 (≈ 184 µM) | 128 (≈ 367 µM) | 128 (≈ 367 µM) | > 128 | > 128 | 128 (≈ 367 µM)
CON=C1C2CC(C)CC1C(c1cccc(F)c1)NC2c1cccc(F)c1 (stereo in doubt; 56b) | 16 (≈ 43.2 µM) | 16 (≈ 43.2 µM) | 64 (≈ 173 µM) | 32 (≈ 86.4 µM) | 64 (≈ 173 µM) | 32 (≈ 86.4 µM) | 8 (≈ 21.6 µM) | 32 (≈ 86.4 µM) |  |  |  |  |  |  |  | 
CC12CCCC(/C1=N\O)C(c1ccc(Cl)cc1)NC2c1ccc(Cl)cc1 (configuration not stated) |  |  |  |  |  |  |  |  | > 128 | 64 (≈ 164 µM) | 64 (≈ 164 µM) | 32 (≈ 82.2 µM) | 32 (≈ 82.2 µM) | > 128 | 16 (≈ 41.1 µM) | 64 (≈ 164 µM)
CC12CCCC(/C1=N\O)C(c1cccc(Cl)c1)NC2c1cccc(Cl)c1 (configuration not stated) |  |  |  |  |  |  |  |  | > 128 | 64 (≈ 164 µM) | > 128 | 128 (≈ 329 µM) | 64 (≈ 164 µM) | > 128 | 64 (≈ 164 µM) | 64 (≈ 164 µM)
CO/N=C1\C2CCCC1(C)C(c1ccc(OC)cc1)NC2c1ccc(OC)cc1 (configuration not stated) |  |  |  |  |  |  |  |  | 64 (≈ 162 µM) | 128 (≈ 324 µM) | 128 (≈ 324 µM) | > 128 | 64 (≈ 162 µM) | 128 (≈ 324 µM) | 64 (≈ 162 µM) | 16 (≈ 40.6 µM)
CC12CCCC(/C1=N\O)C(c1ccccc1F)NC2c1ccccc1F (configuration not stated) |  |  |  |  |  |  |  |  | 32 (≈ 89.8 µM) | 8 (≈ 22.4 µM) | 64 (≈ 180 µM) | 64 (≈ 180 µM) | 8 (≈ 22.4 µM) | 32 (≈ 89.8 µM) | 16 (≈ 44.9 µM) | 8 (≈ 22.4 µM)
CO/N=C1\C2CCCC1(C)C(c1ccccc1OC)NC2c1ccccc1OC (configuration not stated) |  |  |  |  |  |  |  |  | 32 (≈ 81.1 µM) | 64 (≈ 162 µM) | 128 (≈ 324 µM) | 128 (≈ 324 µM) | 64 (≈ 162 µM) | 64 (≈ 162 µM) | 32 (≈ 81.1 µM) | 32 (≈ 81.1 µM)
